Source: ChEMBL document CHEMBL1121548, “Structure-activity relationships of pyrrole amidine antiviral antibiotics. 2. Preparation of mono- and tripyrrole derivatives of congocidine” (1980)

How the values were obtained:
Nucleic Acid [1] = test: In vitro ability to inhibit HSV DNA polymerase activity in vitro using activated calf thymus DNA as atemplate at dose 400 ug/mL; assay type: nucleic-acid assay; details: herpes simplex virus
Human alphaherpesvirus 1 [2] = test: In vitro ability to inhibit synthesis of herpes simplex virus (HSV) DNA in isolated nuclei at dose 25 ug/mL
Human alphaherpesvirus 1 [3] = test: In vitro ability to inhibit synthesis of herpes simplex virus (HSV) DNA in isolated nuclei at dose 200 ug/mL
Nucleic Acid [4] = test: In vitro ability to inhibit HSV DNA polymerase activity in vitro using activated calf thymus DNA as atemplate at dose 100 ug/mL; assay type: nucleic-acid assay; details: herpes simplex virus
Human alphaherpesvirus 1 [5] = test: In vitro ability to inhibit synthesis of herpes simplex virus (HSV) DNA in isolated nuclei at dose 50 ug/mL
Nucleic Acid [6] = test: In vitro ability to inhibit HSV DNA polymerase activity in vitro using activated calf thymus DNA as atemplate at dose 50 ug/mL; assay type: nucleic-acid assay; details: herpes simplex virus
Nucleic Acid [7] = test: In vitro ability to inhibit HSV DNA polymerase activity in vitro using activated calf thymus DNA as atemplate at dose 200 ug/mL; assay type: nucleic-acid assay; details: herpes simplex virus
Human alphaherpesvirus 1 [8] = test: Compound were tested for their ability to inhibit HSV replication at their maximal nontoxic concentration; details: herpes simplex virus
Human alphaherpesvirus 1 [9] = test: In vitro ability to inhibit synthesis of herpes simplex virus (HSV) DNA in isolated nuclei at dose 400 ug/mL
Nucleic Acid [10] = test: In vitro ability to inhibit HSV DNA polymerase activity in vitro using activated calf thymus DNA as atemplate at dose 25 ug/mL; assay type: nucleic-acid assay; details: herpes simplex virus
BSC-1 = test: Evaluation of titer of virus progeny produced in untreated infected cells and in cells treated with the compound by plaque assay on BSC-1 cells.; assay type: functional, Cercopithecidae; set-up: concentration or dose not given beside the values
How it was run: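 HSV type 1-infected cell cultures were exposed to drug at the maximal nontoxic concentration. Toxicity means cell death within 2 days of drug incubation at 37 °C; the maximal nontoxic level is the concentration whose twofold increase causes toxicity. Progeny virus titer was determined by plaque assay on BSC-1 cells. Yield is expressed as a percentage of the untreated infected-cell yield (taken as 100%).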

Human alphaherpesvirus 1 [11] = test: In vitro ability to inhibit synthesis of herpes simplex virus (HSV) DNA in isolated nuclei at dose 100 ug/mL
Human alphaherpesvirus 2 = test: Compound were tested for their ability to inhibit HSV replication at their maximal nontoxic concentration; 400 ug/mL of the drug was not toxic; assay type: functional, organism-based; details: herpes simplex virus

Cl.Cn1cc(NC(=O)c2cc(NC(=O)c3cc(NC(=O)CN=C(N)N)cn3C)cn2C)cc1C(=O)NCCC#N
inhibition (Nucleic Acid [1]): 91% | inhibition at 25 µg/mL (Human alphaherpesvirus 1 [2]): 56% | inhibition at 200 µg/mL (Human alphaherpesvirus 1 [3]): 87% | inhibition (Nucleic Acid [4]): 68% | inhibition at 50 µg/mL (Human alphaherpesvirus 1 [5]): 68% | inhibition (Nucleic Acid [6]): 35% | inhibition (Nucleic Acid [7]): 79% | Concentration (Human alphaherpesvirus 1 [8]): 50 µg/mL | inhibition at 400 µg/mL (Human alphaherpesvirus 1 [9]): 89% | inhibition (Nucleic Acid [10]): 12% | Inhibition (BSC-1): 93.14%

CC(CC(=N)N)NC(=O)c1cc(NC(=O)c2cc(NC(=O)c3cc(NC(=O)CN=C(N)N)cn3C)cn2C)cn1C.Cl.Cl (stereo not drawn)
inhibition (Nucleic Acid [1]): 97% | inhibition at 25 µg/mL (Human alphaherpesvirus 1 [2]): 56% | inhibition at 200 µg/mL (Human alphaherpesvirus 1 [3]): 91% | inhibition at 100 µg/mL (Human alphaherpesvirus 1 [11]): 83% | inhibition (Nucleic Acid [4]): 83% | inhibition at 50 µg/mL (Human alphaherpesvirus 1 [5]): 73% | inhibition (Nucleic Acid [6]): 59% | inhibition (Nucleic Acid [7]): 96% | Concentration (Human alphaherpesvirus 1 [8]): 10 µg/mL | inhibition at 400 µg/mL (Human alphaherpesvirus 1 [9]): 97% | inhibition (Nucleic Acid [10]): 26% | Inhibition (BSC-1): 99.3%

CC(CC#N)NC(=O)c1cc(NC(=O)c2cc(NC(=O)c3cc(NC(=O)CN=C(N)N)cn3C)cn2C)cn1C.Cl (stereo not drawn)
Concentration (Human alphaherpesvirus 2): > 400 µg/mL | Inhibition (BSC-1): 90.9%

Cl.Cl.Cn1cc(NC(=O)c2cc(NC(=O)c3cc(NC=O)cn3C)cn2C)cc1C(=O)NCCC(=N)N
inhibition (Nucleic Acid [1]): 99% | inhibition at 25 µg/mL (Human alphaherpesvirus 1 [2]): 79% | inhibition at 200 µg/mL (Human alphaherpesvirus 1 [3]): 95% | inhibition at 100 µg/mL (Human alphaherpesvirus 1 [11]): 89% | inhibition (Nucleic Acid [4]): 85% | inhibition at 50 µg/mL (Human alphaherpesvirus 1 [5]): 85% | inhibition (Nucleic Acid [6]): 62% | inhibition (Nucleic Acid [7]): 98% | Concentration (Human alphaherpesvirus 1 [8]): 25 µg/mL | inhibition at 400 µg/mL (Human alphaherpesvirus 1 [9]): 98% | inhibition (Nucleic Acid [10]): 20% | Inhibition (BSC-1): 99.7%

Cl.Cl.Cn1cc(NC(=O)c2cc(NC(=O)CNC(=N)N)cn2C)cc1C(=O)NCCC(=N)N [CONGOCIDINE]
inhibition (Nucleic Acid [1]): 93% | inhibition at 25 µg/mL (Human alphaherpesvirus 1 [2]): 64% | inhibition at 200 µg/mL (Human alphaherpesvirus 1 [3]): 71% | inhibition at 100 µg/mL (Human alphaherpesvirus 1 [11]): 61% | inhibition (Nucleic Acid [4]): 78% | inhibition at 50 µg/mL (Human alphaherpesvirus 1 [5]): 67% | inhibition (Nucleic Acid [6]): 61% | inhibition (Nucleic Acid [7]): 90% | Concentration (Human alphaherpesvirus 1 [8]): 5 µg/mL | inhibition at 400 µg/mL (Human alphaherpesvirus 1 [9]): 88% | inhibition (Nucleic Acid [10]): 30% | Inhibition (BSC-1): 98.1%

Cl.Cl.Cn1cc(NC(=O)c2cc(NC(=O)c3cc(NC(=O)CN=C(N)N)cn3C)cn2C)cc1C(=O)NCCC(=N)N
inhibition (Nucleic Acid [1]): 99% | inhibition at 25 µg/mL (Human alphaherpesvirus 1 [2]): 78% | inhibition at 200 µg/mL (Human alphaherpesvirus 1 [3]): 97% | inhibition at 100 µg/mL (Human alphaherpesvirus 1 [11]): 92% | inhibition (Nucleic Acid [4]): 93% | inhibition at 50 µg/mL (Human alphaherpesvirus 1 [5]): 84% | inhibition (Nucleic Acid [6]): 64% | inhibition (Nucleic Acid [7]): 94% | Concentration (Human alphaherpesvirus 1 [8]): 25 µg/mL | inhibition at 400 µg/mL (Human alphaherpesvirus 1 [9]): 97% | inhibition (Nucleic Acid [10]): 25% | Inhibition (BSC-1): 99.7%

Cl.Cl.Cn1cc(NC(=O)c2cc(NC(=O)c3cc(NC(=O)CN=C(N)N)cn3C)cn2C)cc1C(=O)NCC(=N)N
inhibition (Nucleic Acid [1]): 99% | inhibition (Nucleic Acid [4]): 89% | inhibition (Nucleic Acid [6]): 83% | inhibition (Nucleic Acid [7]): 99% | Concentration (Human alphaherpesvirus 1 [8]): 100 µg/mL | inhibition (Nucleic Acid [10]): 39% | Inhibition (BSC-1): 99.7%
